Laboratory results taken from ChEMBL document CHEMBL3351583, “Two-pronged attack: dual inhibition of Plasmodium falciparum M1 and M17 metalloaminopeptidases by a novel series of hydroxamic acid-based inhibitors” (J Med Chem, 2014).
pIC50, pKi: −log10 of the molar value.

Columns and labels:
Aminopeptidase N = target: T1, Aminopeptidase N (Plasmodium falciparum FcB1/Columbia, UniProt O96935); assay: Inhibition of Plasmodium falciparum M1 incubated for 10 mins before H-Leu-NHMec substrate addition by fluorescence assay
T1 sequence (O96935 whole entry): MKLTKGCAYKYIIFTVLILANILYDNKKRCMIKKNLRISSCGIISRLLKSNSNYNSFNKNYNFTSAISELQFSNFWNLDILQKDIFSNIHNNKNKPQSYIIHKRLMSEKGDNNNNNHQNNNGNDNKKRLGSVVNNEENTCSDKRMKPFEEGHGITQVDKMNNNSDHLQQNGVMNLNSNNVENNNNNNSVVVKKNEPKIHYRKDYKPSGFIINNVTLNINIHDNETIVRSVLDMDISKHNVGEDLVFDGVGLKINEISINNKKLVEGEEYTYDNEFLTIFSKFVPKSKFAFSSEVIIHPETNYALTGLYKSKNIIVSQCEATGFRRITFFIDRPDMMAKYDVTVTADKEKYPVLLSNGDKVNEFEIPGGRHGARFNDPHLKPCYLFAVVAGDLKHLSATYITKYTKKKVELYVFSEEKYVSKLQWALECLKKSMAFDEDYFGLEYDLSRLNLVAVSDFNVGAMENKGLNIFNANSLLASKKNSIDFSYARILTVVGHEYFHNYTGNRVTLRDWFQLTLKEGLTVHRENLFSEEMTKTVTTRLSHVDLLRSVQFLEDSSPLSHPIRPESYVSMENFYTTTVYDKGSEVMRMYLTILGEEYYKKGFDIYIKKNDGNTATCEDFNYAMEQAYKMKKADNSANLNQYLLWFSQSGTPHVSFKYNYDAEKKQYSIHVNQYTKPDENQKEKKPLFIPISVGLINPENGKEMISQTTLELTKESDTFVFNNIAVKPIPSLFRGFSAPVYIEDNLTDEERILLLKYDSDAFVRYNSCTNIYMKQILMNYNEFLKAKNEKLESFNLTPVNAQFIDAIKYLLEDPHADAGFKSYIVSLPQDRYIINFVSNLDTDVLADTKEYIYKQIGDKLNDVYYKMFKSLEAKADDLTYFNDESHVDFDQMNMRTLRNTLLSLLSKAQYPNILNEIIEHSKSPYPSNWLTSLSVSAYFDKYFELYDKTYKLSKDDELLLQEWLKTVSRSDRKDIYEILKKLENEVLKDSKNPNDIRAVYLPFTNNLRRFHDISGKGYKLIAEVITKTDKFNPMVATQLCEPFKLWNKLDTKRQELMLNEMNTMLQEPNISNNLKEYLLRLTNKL
Method in brief: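 Recombinant PfA-M1 (E. coli, Ni-NTA then size exclusion) preincubated with inhibitor (0-500 μM) 10 min in 100 mM Tris pH 8.0 at 37 °C, then H-Leu-NHMec added below Km. NHMec release read at ex 355/em 460 nm to steady-state velocity; Ki from Dixon plots of 1/V against inhibitor concentration.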

Leucine aminopeptidase = target: T2, Leucine aminopeptidase (Plasmodium falciparum 3D7, UniProt Q8IL11); assay: Inhibition of Plasmodium falciparum M17 incubated for 10 mins before H-Leu-NHMec substrate addition by fluorescence assay
T2 sequence (Q8IL11 whole entry): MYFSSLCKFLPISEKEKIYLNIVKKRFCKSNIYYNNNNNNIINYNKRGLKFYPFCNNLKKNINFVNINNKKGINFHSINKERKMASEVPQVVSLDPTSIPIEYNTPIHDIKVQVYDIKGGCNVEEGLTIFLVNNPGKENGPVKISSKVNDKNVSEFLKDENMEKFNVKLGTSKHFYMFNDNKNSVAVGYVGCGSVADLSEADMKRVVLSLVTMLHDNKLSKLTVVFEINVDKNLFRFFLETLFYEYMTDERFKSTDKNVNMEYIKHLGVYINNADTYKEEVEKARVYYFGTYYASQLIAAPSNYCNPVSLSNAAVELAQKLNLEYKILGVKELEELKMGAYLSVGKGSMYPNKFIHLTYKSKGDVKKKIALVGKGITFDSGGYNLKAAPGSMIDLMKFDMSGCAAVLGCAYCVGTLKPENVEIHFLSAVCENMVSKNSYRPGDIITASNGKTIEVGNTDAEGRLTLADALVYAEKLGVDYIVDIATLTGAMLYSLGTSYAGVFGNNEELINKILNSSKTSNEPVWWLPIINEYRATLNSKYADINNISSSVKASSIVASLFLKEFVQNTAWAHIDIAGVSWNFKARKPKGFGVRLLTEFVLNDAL
Method in brief: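 Recombinant PfA-M17 purified from E. coli by Ni-NTA and gel filtration; 10 min inhibitor preincubation (0-500 μM) in 50 mM Tris pH 8.0, 2 mM CoCl₂, 37 °C, before H-Leu-NHMec at sub-Km level. Fluorescence (355/460 nm) followed to final steady-state velocity; Ki obtained by Dixon plot.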

HEK293 = assay: Cytotoxicity against HEK293 cells assessed as growth inhibition up to 40 uM after 72 hrs by resazurin based assay; type: cell-based; conditions: human, hek293, 72 h
Method in brief: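 HEK293 in DMEM plus 10% FCS, seeded 2000 cells/well, adhered overnight, then dosed to top final 40 μM, 0.4% DMSO, 72 h at 37 °C, 5% CO₂. Medium replaced with 44 μM resazurin in serum-free DMEM, 4-6 h more, fluorescence 530/595 nm; % growth against 40 μM puromycin and 0.4% DMSO controls; IC50 by variable-slope nonlinear regression.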

Plasmodium falciparum = assay: Antimalarial activity against Plasmodium falciparum 3D7 assessed as parasite growth inhibition after 72 hrs by DAPI staining based confocal microscopy; type: functional, organism-based; conditions: 3D7, 72 h
Method in brief: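 Sorbitol-synchronised 3D7 rings (2% parasitaemia, 0.3% haematocrit) in RPMI/Hepes/hypoxanthine/AlbuMAX II exposed to three-step log dilutions from 40 μM top, final 0.4% DMSO, 72 h at 37 °C, 5% CO₂. Saponin/Triton X/EDTA buffer with DAPI added, overnight RT, confocal imaging counts parasites; % growth versus 2 μM artemisinin and 0.4% DMSO controls; IC50 by variable-slope nonlinear regression.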

With `CC(C)(C)OC(=O)NC(C(=O)O)c1ccc(-n2cccn2)cc1` (stereo unspecified) the pKi (Aminopeptidase N) was < 3.30, the pKi (Leucine aminopeptidase) was 3.33 and the Activity (HEK293) was “Non-toxic”.
In the case of `Cl.NC(C(=O)O)c1ccc(-n2cccn2)cc1` (stereo unspecified), the pKi (Aminopeptidase N) was < 3.30, the pKi (Leucine aminopeptidase) was < 3.30 and the Activity (HEK293) was “Non-toxic”.
Work on `CC(C)(C)OC(=O)NC(C(=O)NO)c1ccc(-n2cccn2)cc1` (stereo unspecified) yielded a pKi (Aminopeptidase N) of 6.10, a pKi (Leucine aminopeptidase) of 7.52 and a pIC50 (Plasmodium falciparum) of 6.11. For the same compound, the Activity (HEK293) was “Non-toxic”.
`Cl.NC(C(=O)NO)c1ccc(-n2cccn2)cc1` (stereo unspecified) was tested, and the pKi (Aminopeptidase N) was 4.13, the pKi (Leucine aminopeptidase) was 4.07 and the Activity (HEK293) was “Non-toxic”.
With `CC(=O)NC(C(=O)NO)c1ccc(-n2cccn2)cc1` (stereo unspecified) the pKi (Aminopeptidase N) was 3.95, the pKi (Leucine aminopeptidase) was 7.72 and the pIC50 (Plasmodium falciparum) was 6.21. For the same compound, the Activity (HEK293) was “Non-toxic”.
Compound `CCC(=O)NC(C(=O)NO)c1ccc(-n2cccn2)cc1` (stereo unspecified) has a pKi (Aminopeptidase N) of 4.38, a pKi (Leucine aminopeptidase) of 7.80 and a pIC50 (Plasmodium falciparum) of 6.34. The Activity (HEK293) was “Non-toxic”.
`CC(C)C(=O)NC(C(=O)NO)c1ccc(-n2cccn2)cc1` (stereo unspecified) gave a pKi (Aminopeptidase N) of 4.91, a pKi (Leucine aminopeptidase) of 7.28 and a pIC50 (Plasmodium falciparum) of 6.27. The Activity (HEK293) was “Non-toxic”.
For `CC(C)(C)C(=O)NC(C(=O)NO)c1ccc(-n2cccn2)cc1` (stereo unspecified), the pKi (Aminopeptidase N) was 6.15, the pKi (Leucine aminopeptidase) was 7.55 and the pIC50 (Plasmodium falciparum) was 6.64. The Activity (HEK293) was “Non-toxic”.
Compound `CC(C)(C)NC(=O)NC(C(=O)NO)c1ccc(-n2cccn2)cc1` (stereo unspecified) has a pKi (Aminopeptidase N) of 4.82, a pKi (Leucine aminopeptidase) of 7.42 and a pIC50 (Plasmodium falciparum) of 6.22. The Activity (HEK293) was “Non-toxic”.
`O=C(NC(C(=O)NO)c1ccc(-n2cccn2)cc1)c1ccccc1` (stereo unspecified) was tested, and the pKi (Aminopeptidase N) was 4.64, the pKi (Leucine aminopeptidase) was 6.81 and the Activity (HEK293) was “Non-toxic”.
`O=C(NC(C(=O)NO)c1ccc(-n2cccn2)cc1)c1ccccc1F` (stereo unspecified) was tested, and the pKi (Aminopeptidase N) was 5.72, the pKi (Leucine aminopeptidase) was 8.10 and the pIC50 (Plasmodium falciparum) was 6.45. The Activity (HEK293) was “Non-toxic”.
With `O=C(NC(C(=O)NO)c1ccc(-n2cccn2)cc1)c1cccc(F)c1` (stereo unspecified) the pKi (Aminopeptidase N) was 5.40, the pKi (Leucine aminopeptidase) was 7.46 and the pIC50 (Plasmodium falciparum) was 6.37. The Activity (HEK293) was “Non-toxic”.
Work on `O=C(NC(C(=O)NO)c1ccc(-n2cccn2)cc1)c1ccc(F)cc1` (stereo unspecified) yielded a pKi (Aminopeptidase N) of 4.95, a pKi (Leucine aminopeptidase) of 7.92 and a pIC50 (Plasmodium falciparum) of 6.15. The Activity (HEK293) was “Non-toxic”.
`Nc1cccc(C(=O)NC(C(=O)NO)c2ccc(-n3cccn3)cc2)c1` (stereo unspecified) showed a pKi (Aminopeptidase N) of 5.26, a pKi (Leucine aminopeptidase) of 7.85 and a pIC50 (Plasmodium falciparum) of 6.63. The Activity (HEK293) was “Non-toxic”.
Compound `Nc1ccc(C(=O)NC(C(=O)NO)c2ccc(-n3cccn3)cc2)cc1` (stereo unspecified) has a pKi (Aminopeptidase N) of 5.13, a pKi (Leucine aminopeptidase) of 7.96 and a pIC50 (Plasmodium falciparum) of 6.64. The Activity (HEK293) was “Non-toxic”.
